XBP1 UPR activ – activators of adaptive arm of unfolded protein response (XBP1) | CHO-XBP1 luciferase reporter, IRE1-XBP1 UPR activation, luminescence; percent of tunicamycin response, DMSO as zero | activation, % at 20 µM | 330,000 tested, 0.33% active | AID 463104;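 active means versus positive control, 20 µM dose yields 30% or more activation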;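 further: 100% = tunicamycin at 10 µg/mL and 0% = DMSO only wells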
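Assay system: CHO-XBP1 luciferase reporter cells; Schedule: 6 h treatment, 37 °C; Detection: glow luminescence from Steady-Glo reagent; Benchmarks: high control tunicamycin 10 µg/mL final, low control DMSO vehicle only.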
UPR CHOP act – apoptotic UPR (CHOP) activation. CHO-CHOP luciferase reporter, luminescence; percent of tunicamycin response over DMSO baseline. activation, % at 10 µM. 330,000 tested, 0.34% active;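 active means at 10 µM dose, activation of 40% or more, normalized to positive control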;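 further: 100% = tunicamycin at 10 µg/mL and 0% = DMSO alone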
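System: CHO-CHOP luciferase reporter cell line; amount: 500 cells/well; buffer or medium: F12 medium containing 10% fetal bovine serum; incubation: 6 h compound exposure at 37 °C after overnight seeding; measured by: luciferase luminescence after 10 min with Steady-Glo reagent; evaluation: % reporter activation, DMSO baseline versus tunicamycin full activation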
B2AR ag – human beta-2 adrenergic receptor agonism by FAP. 340,000 tested, 0.43% active. Am2.2-beta2AR cells, FAP receptor internalization, flow cytometry. response, % (test concentration not listed). P07550. AID 504454;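 active means response above a set limit, near 3 SD of response in nonfluorescent compounds, cut at about 42% in these data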
Dynein transport – blocks dynein driven cargo transport along microtubules | 3617.4 mouse cells, GR-EGFP nuclear translocation imaging; test concentration mostly 20 µM; stimulated with dexamethasone, 1 µM; active compounds read low | AID 1381 | z-score, hits read low | 220,000 tested, 0.47% active;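 active means plate z-score of nuclear minus cytoplasmic receptor signal below a set negative limit, without overly bright fluorescence or cell loss, cut at about -3.5 in these data, passing the limit was not always enough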;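 further: z-score of nuclear minus cytoplasmic ring GR-EGFP intensity difference per well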
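Buffer or medium: Induction medium lacking tetracycline, stripped serum | Also added: Dexamethasone agonist, 1.0 µM final, for 30 min | Timing: 48 h induction, 1 h compound, 30 min dex at 37 °C | Detection: Formaldehyde fixation, Hoechst nuclear stain, 10x automated fluorescence imaging | Measure: Nuclear versus cytoplasmic GR-EGFP signal, averaged per well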
p-CIP stab down – compounds decreasing mouse p/CIP protein stability; Q05BA5; F442A p/CIP-EGFP cells, EGFP fluorescence, 16 h; decrease of EGFP signal, % at 10 µM; 290,000 tested, 0.01% active; AID 1984;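 active means EGFP signal decrease of at least 30% at 10 µM or well 3 SD below plate mean, unless failing retest; inactive means the rest, including hits failing retest or dose response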
CHOP inh – inhibitors of CHOP induction in ER stress response. inhibition, % at 10 µM. CHO-K1 CHOP-promoter luciferase, tunicamycin-induced, 15-18 h. 220,000 tested, 3.8% active. AID 2732;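 active means compounds that reduced the stress-induced luciferase reporter signal by more than about 70% of percent inhibition, limit read from the data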;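 further: 0% = tunicamycin plus vehicle and 100% = wells without tunicamycin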
* hit, by the source's call; . = no result given. The full list was thinned out, with hits kept by preference.

SMILES	XBP1 UPR activ	UPR CHOP act	B2AR ag	Dynein transport	p-CIP stab down	CHOP inh
Cc1[nH]c2c(Br)cccc2c1[C@H]1[C@@H](CC#N)C1(C)C	3.6	-0.2	-1.6	0.158	-3.3	71.8*
Oc1oc(-c2cccc3ccccc23)nc1/C=N/c1nccs1	-1.6	1.6	1.0	0.338	-15.4	90.5*
Cn1nc(-c2ccc(Cl)cc2)cc1NC(=O)Nc1ccccc1	1.4	4.2	-0.8	-0.312	-13.4	-0.8
COc1ccccc1-n1c(-c2ccc(NS(C)(=O)=O)cc2)n[nH]c1=S	-1.7	1.5	2.5	0.268	0.6	93.3*
CCOc1ccc(NC(=S)NC(C)C(c2ccccc2)N2CCN(C)CC2)cc1 (stereo unspecified)	-1.0	-1.1	0.6	-0.47	-12.0	3.5
COc1ccc(-c2[nH]c(-c3ccc(C(=O)O)cc3)nc2-c2ccccc2)cc1	-0.9	2.5	-3.9	0.137	-15.0	18.2
O=C(COc1ccc(S(=O)(=O)NC2CCCCC2)cc1)N1CCN(c2cccc(Cl)c2)CC1	0.4	4.6	-1.6	-0.174	-9.1	78.7*
Cc1ccc(S(=O)(=O)c2c(C)nn(-c3ccccc3)c2OC(=O)c2ccco2)cc1	-1.4	-0.9	0.7	-0.307	-18.8	102.8*
CC(C(=O)N(C1CC1)C1(C(=O)Nc2ccccc2)CCCC1)N1C(=O)c2ccccc2C1=O (stereo unspecified)	-3.7	-2.3	4.2	2.13	-7.8	73.8*
COc1cc(/C=N/N=C(N)N)ccc1OCc1ccccc1Cl	14.2	3.8	53.7*	-3.1	15.3	56.9
COc1ccc(CC(=O)N[C@@H](CCSC)C(=O)N2CCC3(CC2)NCCc2[nH]cnc23)cc1	1.5	1.4	-0.9	.	-13.7	.
Cc1cc(C)cc(NS(=O)(=O)c2cccs2)c1	1.1	3.2	4.8	.	15.3	.
CC(C)c1ccc(NC(=O)NCc2ccccn2)cc1	0.7	2.4	4.0	.	-10.3	.
c1csc(-c2csc(-c3cccs3)n2)c1	3.5	5.3	-16.2	2.66	18.1	77.0*
CCc1c(C(=O)Nc2ccc(OC)c(Cl)c2)[nH]c(C)c1C(C)=O	-0.2	-0.9	2.6	0.77	-0.4	85.7*
Cc1c(Cc2ccccc2)c(=O)oc2c(C)c(OCC(=O)NCc3ccccn3)ccc12	-0.6	1.4	45.2*	.	-6.0	.
CC(C)(C)C(=O)COC(=O)c1cccc(NC(=O)c2ccco2)c1	2.7	3.8	-4.6	0.949	7.2	72.3*
COc1ccc(C(=O)NCC(=O)N/N=C/c2cccc(OC(=O)c3ccco3)c2)cc1OC	1.1	2.0	-3.0	-0.7	-9.9	8.6
Cc1cccc(N2CCN(C(=O)Cn3cccc3C(=O)c3ccccc3)CC2)c1C	-4.3	-0.6	-8.8	-0.0568	-6.3	71.0*
COc1ccc(C(c2nnnn2C2CCCC2)N2CCC(C)CC2)cc1 (stereo unspecified)	1.1	0.1	-6.5	-0.401	-8.3	82.9*
O=C(O)c1cccc2c1C(=O)c1cc([N+](=O)[O-])ccc1-2	.	.	5.1	.	.	.
c1ccc(-c2cn3nc4c(nc3n2)CCCC4)cc1	-10.5	-7.5	-11.1	0.573	2.9	63.5
CCc1cc2cc(C)cc(C)c2nc1SCC(=O)Nc1cc(C)on1	-3.8	-0.7	0.3	0.0351	-26.6	25.0
CCCCC1=CC2=C(c3ccco3)C(=O)C(C)(OC(=O)c3ccc(OC)cc3)C(=O)C2=CN1CC1CC1 (stereo unspecified)	23.1	32.8	11.1	-0.721	2.2	90.2*
Cc1ccc2nc(NC(=O)Cc3cccs3)sc2c1	3.8	2.6	1.1	-0.989	-8.1	-8.0
SMILES	XBP1 UPR activ	UPR CHOP act	B2AR ag	Dynein transport	p-CIP stab down	CHOP inh
CC(C)Cn1c(SCC(=O)NC(=O)Nc2ccc3c(c2)OCCO3)nc2ccccc2c1=O	0.7	-1.2	4.0	-0.233	16.4	70.5*
COC(=O)c1ccc2c(=O)n(CCN3CCOCC3)c(SCC(=O)NCc3ccccc3)nc2c1	-1.4	-1.7	-1.2	0.201	3.0	-44.8
Cc1cc(C)nc(Nc2n[nH]c(-c3ccc(C(C)(C)C)cc3)n2)n1	3.2	7.1	6.4	-0.257	-1.5	77.1*
Cn1c(SCC(=O)Nc2ccc(F)cc2)nc2c([nH]c3ccccc32)c1=O	25.8	9.7	-0.2	0.23	-6.4	85.1*
CCCc1ccc(OC(=O)c2ccc(O)cc2Cl)cc1	3.7	5.5	13.1	0.927	-0.3	87.1*
O=c1cc(N2CCCCC2)c(-c2ccccc2)nn1Cc1ccc(Cl)cc1	-1.4	1.9	-8.9	-0.988	9.1	70.8*
Nc1nc(Nc2ccccc2)nc(NCc2ccccc2)c1[N+](=O)[O-]	5.1	0.0	-9.2	1.65	-8.1	25.8
COc1ccccc1NC(=O)c1cc(-c2ccc(OC)c(OC)c2)nc2ccccc12	3.7	1.8	-12.2	.	-5.3	.
Nc1c(C(O)(C(F)(F)F)C(F)(F)F)cc(C(O)(C(F)(F)F)C(F)(F)F)c2ccccc12	-1.4	4.6	9.1	-0.318	-9.9	94.5*
COc1ccccc1/C=C/C=N/NC(=O)c1cc(-c2ccco2)[nH]n1	3.0	-0.1	1.4	0.571	-20.4	8.9
COc1ccc2c(c1)c(CC(=O)O)c(C)n2Cc1ccc(F)cc1	.	.	.	.	.	18.4
CCOC(=O)c1c(C)oc2c1c(C(c1cccnc1)N1CCN(C)CC1)c(O)c1ccccc12 (stereo unspecified)	.	.	.	.	-6.7	.
CCOC(=O)c1sc(N)c(C(=O)OCC)c1C	5.1	4.3	-0.9	-0.982	3.1	-22.8
Cc1ccc(NC(=O)NC2CCCCCCC2)cc1C	6.3	7.4	-7.0	.	-11.8	.
O=C(NC(NC(=S)Nc1ccccc1)C(Cl)(Cl)Cl)c1cccc(Cl)c1 (stereo unspecified)	-0.2	14.1	1.5	2.62	2.6	85.7*
Cc1cccc(NCC(=O)N/N=C/c2cccc(Br)c2)c1	3.6	0.9	1.2	-0.579	15.6	83.7*
Cc1ccc(Cl)cc1N1CCN(C(=O)c2cn(C)c(=O)c3c2c2ccccc2n3C)CC1	2.8	1.2	14.7	0.945	6.4	78.7*
Cc1cnc(NC(=O)CCCSc2nc3ccccc3s2)s1	1.1	0.8	-2.9	0.195	3.2	76.5*
O=C(Cn1c(C(F)(F)F)nc2ccccc21)Oc1cccc(C(F)(F)F)c1	0.6	-1.5	7.0	-4.2*	4.4	50.5
